Source: ChEMBL document CHEMBL4680086, “Antiangiogenic Effect of (±)-Haloperidol Metabolite II Valproate Ester [(±)-MRJF22] in Human Microvascular Retinal Endothelial Cells” (J Med Chem, 2016)
Values after ≈ are worked out from the molar mass of the structure shown. Active and inactive are the calls of the source. No cut-off for these calls is given here.

Legend:
[1] = Cytotoxicity in HREC assessed as reduction in cell viability incubated for 96 hrs by MTT assay; type: functional; conditions: Homo sapiens
Method in brief: (§1)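 HREC were exposed to the test agent for 24, 48, 72 or 96 h. Viability was measured by MTT, and IC50 values were derived for each time point.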

HREC [2] = experiment: (§2) Suppression of VEGF-A-induced cell migration in HREC assessed as crossing cells count at 5 uM incubated for 72 hrs by wound healing assay (reference value: 26%); type: functional; conditions: Homo sapiens
HREC [3] = experiment: (§3) Cytotoxicity in HREC assessed as reduction in cell counts at 5 uM incubated for 24 hrs under basal conditions by Trypan blue dye exclusion assay; type: functional; conditions: Homo sapiens
Method in brief: (§4)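 HRECs grown in medium with 1% FBS under basal conditions, no VEGF-A. Exposure 24 or 72 h. Read-out is the count of live cells excluding dye in a Trypan blue exclusion test.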

[4] = Cytotoxicity in HREC assessed as reduction in cell viability incubated for 48 hrs by MTT assay; type: functional; conditions: Homo sapiens; method in brief: as §1
[5] = target: Sigma non-opioid intracellular receptor 1 (Cavia porcellus, UniProt Q60492); experiment: Displacement of [3H]-pentazocine from sigma1 receptor in guinea pig brain membranes by scintillation counting; type: cell membranes, Cell membrane
HREC [6] = experiment: (§5) Cytotoxicity in HREC assessed as reduction in cell counts at 5 uM incubated for 72 hrs under basal conditions by Trypan blue dye exclusion assay; type: functional; conditions: Homo sapiens; method in brief: as §4
[7] = Displacement of [3H]-DTG from sigma2 receptor in guinea pig brain membranes by scintillation counting; type: cell membranes, Cavia porcellus, Cell membrane
[8] = Cytotoxicity in HREC assessed as reduction in cell viability incubated for 72 hrs by MTT assay; type: functional; conditions: Homo sapiens; method in brief: as §1
HREC [9] = experiment: Effect on cell migration of in HREC at 5 uM incubated for 24 to 72 hrs by wound healing assay; type: functional; conditions: Homo sapiens, time 24-72 hrs
Method in brief: (§6)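 A scratch wound was made in a confluent HREC monolayer, which was then kept in 1% FBS medium, either basal or with VEGF-A 80 ng/mL. (+)-Pentazocine (1 or 2 μM) was added where indicated. Wound-edge cell advancement was scored as a percentage at 24 and 72 h after the scratch.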

[10] = Cytotoxicity in HREC assessed as reduction in cell viability incubated for 24 hrs by MTT assay; type: functional; conditions: Homo sapiens
Method in brief: (§7)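 HREC viability measured by MTT test after compound exposure for 24, 48, 72 or 96 h, with concentrations up to 200 μM.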

HREC [11] = experiment: (§8) Suppression of VEGF-A-induced cell migration in HREC assessed as crossing cells count at 5 uM incubated for 24 hrs by wound healing assay (reference value: 63%); type: functional; conditions: Homo sapiens
HREC [12] = experiment: Cytotoxicity in HREC assessed as reduction in cell viability at 20 uM incubated for 72 hrs in presence of 1 uM sigma1 selective agonist (+)-pentazocine by MTT assay; type: functional; conditions: Homo sapiens
Method in brief: (§9)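 HREC were co-incubated for 72 h with the test agent plus either the σ1 agonist (+)-pentazocine (1 μM) or the σ2 ligand AC927 (1 μM). Viability was read by MTT test.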

[13] = Cytotoxicity in HREC assessed as reduction in cell viability at 200 uM incubated for 24 hrs by MTT assay; type: functional, Homo sapiens; method in brief: as §7
HREC [14] = experiment: Cytotoxicity in HREC assessed as reduction in cell viability by MTT assay; type: functional; conditions: Homo sapiens, TDE = time-dependent effect; method in brief: as §1
HREC [15] = experiment: Cytotoxicity in HREC assessed as reduction in cell viability at 20 uM incubated for 72 hrs in presence of 1 uM sigma2 receptor antagonist AC927 by MTT assay; type: functional; conditions: Homo sapiens; method in brief: as §9
[16] = Cytotoxicity in HREC assessed as reduction in cell viability at 20 uM incubated for 72 hrs by MTT assay; type: functional, Homo sapiens; method in brief: as §7
D(3) dopamine receptor = D(3) dopamine receptor (Rattus norvegicus, UniProt P19020); experiment: Displacement of [3H]-7-OH-DPAT from DRD3 in rat olfactory tubercle by scintillation counting; type: tissue-based
HREC [17] = experiment: Effect on cell migration of in HREC at 2 uM incubated for 24 to 72 hrs by wound healing assay; type: functional; conditions: Homo sapiens, time 24-72 hrs
HREC [18] = experiment: Suppression of VEGF-A-induced cell migration in HREC assessed as effect on crossing cells count at 2 uM incubated for 24 to 72 hrs by wound healing assay; type: functional; conditions: Homo sapiens, time 24-72 hrs
HREC [19] = experiment: (§10) Suppression of VEGF-A-induced angiogenesis in HREC assessed as reduction of the ramification number at 5 uM incubated for 24 hrs by Matrigel based tube formation assay; type: functional; conditions: Homo sapiens
Method in brief: (§11)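 HRECs plated on Matrigel in the presence of VEGF-A. Emerging branch points (ramification number) from tube formation were quantified by phase-contrast imaging.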

[20] = Solubility in water incubated for 1 hr by HPLC analysis; type: physicochemical
[21] = Stability in rat plasma assessed as compound hydrolysis at 37 degC by HPLC analysis; type: ADME, cell-free
Method in brief: (§12)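 Compound was incubated in rat or human plasma, and ester hydrolysis was followed. The rate was expressed as the observed rate constant kobs.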

[22] = Cytotoxicity in HREC assessed as reduction in cell viability at 5 uM incubated for 72 hrs in presence of 1 uM sigma2 receptor antagonist AC927 by MTT assay; type: functional, Homo sapiens
Method in brief: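 HRECs co-incubated with compound and the σ2 ligand AC927 (1 μM) for 72 h. Cell viability read by MTT test.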

[23] = Cytotoxicity in HREC assessed as reduction in cell viability at 5 uM incubated for 72 hrs by MTT assay; type: functional, Homo sapiens; method in brief: as §7
[24] = Stability in pH 1.3 buffer by HPLC analysis; type: physicochemical
Method in brief: (§13)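 Chemical stability was tested at 37 °C in aqueous buffer at pH 1.3 (non-enzymatic simulated gastric fluid) or pH 7.4.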

HREC [25] = experiment: Suppression of VEGF-A-induced angiogenesis in HREC assessed as reduction of the ramification number at 5 uM incubated for 24 hrs in presence of 2 uM sigma1 selective agonist (+)-pentazocine by Matrigel based tube formation assay; type: functional, tissue-based; conditions: Homo sapiens
Method in brief: (§14)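 HREC were plated on Matrigel with VEGF-A stimulation. Emerging branch points (ramifications) from cell bodies were counted by phase-contrast imaging.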

[26] = as §2; type: functional, Homo sapiens
[27] = as §3; type: functional, Homo sapiens; design: scale not given: the % may be the effect or the level left; method in brief: as §4
HREC [28] = experiment: Suppression of VEGF-A-induced cell migration in HREC assessed as effect on crossing cells count at 5 uM incubated for 24 to 72 hrs in presence of 1 to 2 uM sigma2 receptor antagonist AC927 by wound healing assay; type: functional; conditions: Homo sapiens, time 24-72 hrs
[29] = Stability in human plasma assessed as compound hydrolysis at 37 degC by HPLC analysis; type: ADME, cell-free; method in brief: as §12
[30] = as §5; type: functional, Homo sapiens; design: scale not given: the % may be the effect or the level left; method in brief: as §4
[31] = Cytotoxicity in HREC assessed as reduction in cell viability at 5 uM incubated for 24 hrs by MTT assay; type: functional, Homo sapiens; method in brief: as §7
[32] = Suppression of VEGF-A-induced pro-angiogenesis in HREC assessed as alive cell number count at 5 uM incubated for 24 hrs by Trypan blue dye exclusion assay (reference value: 52%); type: functional, Homo sapiens
[33] = target: Histone deacetylase (Homo sapiens) (UniProt Q13547+O15379+Q9UBN7+Q92769+Q9UQL6+Q8WUI4+Q9BY41+Q96DB2+P56524+Q9UKV0+Q969S8); experiment: Inhibition of HDAC in human HeLa cell extracts at 5 uM using fluorescently labeled HDAC substrate
[34] = Suppression of VEGF-A-induced pro-angiogenesis in HREC assessed as alive cell number count at 5 uM incubated for 72 hrs by Trypan blue dye exclusion assay (reference value: 42%); type: functional, Homo sapiens
HREC [35] = experiment: Cytotoxicity in HREC assessed as reduction in cell viability at 5 uM incubated for 72 hrs in presence of 1 uM sigma1 selective agonist (+)-pentazocine by MTT assay; type: functional; conditions: Homo sapiens; method in brief: as §9
HREC [36] = experiment: Suppression of VEGF-A-induced angiogenesis in HREC assessed as reduction of the ramification number at 5 uM incubated for 24 hrs in presence of 2 uM sigma2 selective antagonist AC927 by Matrigel based tube formation assay; type: functional, tissue-based; conditions: Homo sapiens; method in brief: as §14
D(2) dopamine receptor = D(2) dopamine receptor (Rattus norvegicus, UniProt P61169); experiment: Displacement of [3H]-spiperone from DRD2 in rat striatum by scintillation counting; type: tissue-based
HREC [37] = experiment: Suppression of VEGF-A-induced cell migration in HREC assessed as effect on crossing cells count at 5 uM incubated for 24 to 72 hrs in presence of 1 to 2 uM sigma1 selective agonist (+)-pentazocine by wound healing assay; type: functional; conditions: Homo sapiens, time 24-72 hrs; method in brief: as §6
[38] = as §10; type: functional, Homo sapiens; design: scale not given: the % may be the effect or the level left; method in brief: as §11
[39] = Stability in pH 7.4 buffer by HPLC analysis; type: physicochemical; method in brief: as §13
[40] = as §8; type: functional, Homo sapiens

Chain of D(3) dopamine receptor (P19020 whole entry): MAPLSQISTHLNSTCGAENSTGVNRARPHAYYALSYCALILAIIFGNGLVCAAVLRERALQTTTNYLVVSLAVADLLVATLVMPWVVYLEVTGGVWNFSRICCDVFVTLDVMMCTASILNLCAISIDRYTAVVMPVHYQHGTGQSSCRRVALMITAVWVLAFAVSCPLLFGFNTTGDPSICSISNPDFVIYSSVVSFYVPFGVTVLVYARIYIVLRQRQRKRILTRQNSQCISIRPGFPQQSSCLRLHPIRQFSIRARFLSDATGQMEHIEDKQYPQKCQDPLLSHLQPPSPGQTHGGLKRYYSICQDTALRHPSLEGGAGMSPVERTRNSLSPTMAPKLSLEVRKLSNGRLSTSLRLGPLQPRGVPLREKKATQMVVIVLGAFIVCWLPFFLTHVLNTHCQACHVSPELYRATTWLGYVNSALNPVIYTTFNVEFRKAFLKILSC
Chain of Sigma non-opioid intracellular receptor 1 (Q60492 whole entry): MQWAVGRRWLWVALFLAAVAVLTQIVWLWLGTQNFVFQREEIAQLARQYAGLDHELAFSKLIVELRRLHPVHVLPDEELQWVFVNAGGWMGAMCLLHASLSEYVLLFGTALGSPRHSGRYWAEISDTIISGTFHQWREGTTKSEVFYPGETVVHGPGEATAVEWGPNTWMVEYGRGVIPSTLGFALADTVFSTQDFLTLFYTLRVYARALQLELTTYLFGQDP
Chain of D(2) dopamine receptor (P61169 whole entry): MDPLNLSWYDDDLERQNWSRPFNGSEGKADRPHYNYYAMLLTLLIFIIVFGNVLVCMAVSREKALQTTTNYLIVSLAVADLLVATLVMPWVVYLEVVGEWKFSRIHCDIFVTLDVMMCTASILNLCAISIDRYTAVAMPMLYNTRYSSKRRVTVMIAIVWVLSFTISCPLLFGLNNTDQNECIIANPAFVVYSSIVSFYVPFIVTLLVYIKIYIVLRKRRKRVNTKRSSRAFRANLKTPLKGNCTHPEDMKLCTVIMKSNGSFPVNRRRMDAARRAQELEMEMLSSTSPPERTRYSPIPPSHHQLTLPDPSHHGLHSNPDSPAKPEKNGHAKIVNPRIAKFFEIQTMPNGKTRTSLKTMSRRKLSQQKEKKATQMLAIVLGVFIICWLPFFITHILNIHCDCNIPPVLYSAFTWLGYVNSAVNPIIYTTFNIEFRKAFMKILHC

SMILES: CCCC(CCC)C(=O)O [VALPROIC ACID]
- IC50 ([1]; read-out: IC50): 1480 µM
- IC50 ([1]; read-out: pIC50 (converted)): 1480 µM
- Activity (HREC [2]): inactive
- Activity (HREC [3]): inactive
- IC50 ([4]; read-out: IC50): 1450 µM
- IC50 ([4]; read-out: pIC50 (converted)): 1450 µM
- Ki [5]: > 10 µM
- Activity (HREC [6]): inactive
- Ki [7]: > 10 µM
- IC50 ([8]; read-out: IC50): 1390 µM
- IC50 ([8]; read-out: pIC50 (converted)): 1390 µM
- Activity (HREC [9]): inactive
- IC50 ([10]; read-out: IC50): 1220 µM
- IC50 ([10]; read-out: pIC50 (converted)): 1220 µM
- Activity (HREC [11]): inactive

SMILES: OC(CCCN1CCC(O)(c2ccc(Cl)cc2)CC1)c1ccc(F)cc1 (racemic) [HYDROXYHALOPERIDOL]
- IC50 ([1]; read-out: IC50): 56.6 µM
- IC50 ([1]; read-out: pIC50 (converted)): 56.6 µM
- Activity (HREC [12]): inactive
- Activity [13]: <50%
- Activity (HREC [14]): Tde
- Activity (HREC [2]): inactive
- Activity (HREC [3]): inactive
- IC50 ([4]; read-out: IC50): 128 µM
- IC50 ([4]; read-out: pIC50 (converted)): 128 µM
- Activity (HREC [15]): inactive
- Activity (HREC [6]): inactive
- Ki [7]: 0.0024 µM
- IC50 ([8]; read-out: IC50): 68.7 µM
- IC50 ([8]; read-out: pIC50 (converted)): 68.7 µM
- Activity (HREC [9]): inactive
- IC50 ([10]; read-out: IC50): > 200 µM
- Activity [16]: 29%
- Activity (HREC [11]): inactive
- Ki (D(3) dopamine receptor): 1.02 µM

SMILES: O=C(CCCN1CCC(O)(c2ccc(Cl)cc2)CC1)c1ccc(F)cc1 [HALOPERIDOL]
- IC50 ([1]; read-out: IC50): 2.28 µM
- IC50 ([1]; read-out: pIC50 (converted)): 2.29 µM
- Activity (HREC [17]): inactive
- Activity (HREC [18]): inactive
- Activity (HREC [19]): inactive

SMILES: CCCC(CCC)C(=O)OC(CCCN1CCC(O)(c2ccc(Cl)cc2)CC1)c1ccc(F)cc1 (racemic)
- solubility at 1 h [20]: 1400 µg/mL (≈ 2780 µM)
- Stabilty [21]: Unstable
- IC50 ([1]; read-out: IC50): 10.6 µM
- IC50 ([1]; read-out: pIC50 (converted)): 10.6 µM
- Activity [22]: 18%
- Activity [23]: 25%
- half-life [24]: 129 h
- Activity (HREC [25]): inactive
- Activity [26]: 24%
- Activity [27]: 32%
- IC50 ([4]; read-out: IC50): 11.1 µM
- IC50 ([4]; read-out: pIC50 (converted)): 11.1 µM
- Ki [5]: 0.013 µM
- Activity (HREC [28]): Active
- Stabilty [29]: Stable
- Activity [30]: 52%
- Ki [7]: 0.124 µM
- Activity [31]: 28%
- Activity [32]: 28%
- inhibition [33]: inactive
- Activity [34]: 30%
- IC50 ([8]; read-out: IC50): 10.1 µM
- IC50 ([8]; read-out: pIC50 (converted)): 10.1 µM
- Activity (HREC [35]): inactive
- Activity (HREC [9]): inactive
- IC50 ([10]; read-out: IC50): 10.5 µM
- IC50 ([10]; read-out: pIC50 (converted)): 10.5 µM
- Activity (HREC [36]): Active
- Ki (D(2) dopamine receptor): > 5 µM
- Activity (HREC [37]): inactive
- Activity [38]: 67%
- half-life [39]: 134 h
- Activity [40]: 55%
- Ki (D(3) dopamine receptor): > 5 µM
